Results from ChEMBL document CHEMBL1821619 (Bioorg Med Chem Lett, 2011).

Tests used:
[1] = target: Histamine H3 receptor (Homo sapiens, UniProt Q9Y5N1); experiment: Displacement of [125I]Iodoproxyfan from recombinant human histamine H3 receptor expressed in HEK293 cells after 60 mins; assay type: cell-based
[2] = target: Histamine H3 receptor (Mus musculus, UniProt P58406); experiment: Displacement of [125I]Iodoproxyfan from mouse brain cortex histamine H3 receptor after 60 mins; assay type: tissue-based
Outline: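 Competition binding used [125I]-iodoproxyfan against human recombinant H3R and native mouse brain cortex H3R. Ki values are means of at least two experiments run in duplicate or triplicate, reported as mean ± SEM.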

[3] = target: CYP3A4 (Homo sapiens, UniProt P08684); experiment: Inhibition of CYP3A4 at 1 uM; assay type: ADME
Outline: (§1)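 Compounds were incubated at 37 ± 0.5 °C with agitation with human recombinant CYP isoforms, isoform-selective fluorescent substrates and an NADPH-generating system.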

[4] = target: CYP2D6 (Homo sapiens, UniProt P10635); experiment: Inhibition of CYP2D6 at 1 uM; assay type: ADME; outline: as §1
[5] = target: CYP2C9 (Homo sapiens, UniProt P11712); experiment: Inhibition of CYP2C9 at 1 uM; assay type: ADME; outline: as §1
[6] = target: T1, hERG (KCNH2) (Homo sapiens, UniProt Q12809); experiment: Inhibition of human ERG expressed in HEK293 cells at 10 uM by patch clamp assay; assay type: cell-based; conditions: HEK293 cells expressing human ERG
[7] = test system: Mus musculus; experiment: Inverse agonist activity at histamine H3 receptor in po dosed Swiss mouse assessed as brain N-tele-methylhistamine level measured after 90 mins by enzyme immunoassay; assay type: functional; conditions: 1.5 h
Outline: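 Compounds were given orally to at least 6 male Swiss mice per dose. Brain N-tele-methylhistamine was measured by enzyme immunoassay 90 min after dosing. Intrinsic activity was scaled to ciproxifan as the reference full inverse agonist. ED50 is given as mean ± SEM.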

[8] = target: Cytochrome P450 3A4 (Homo sapiens, UniProt P08684); experiment: Inhibition of CYP3A4; assay type: ADME; outline: as §1
[9] = target: Cytochrome P450 2D6 (Homo sapiens, UniProt P10635); experiment: Inhibition of CYP2D6; assay type: ADME; outline: as §1
[10] = target: Cytochrome P450 2C9 (Homo sapiens, UniProt P11712); experiment: Inhibition of CYP2C9; assay type: ADME; outline: as §1
[11] = target: T1, hERG (KCNH2); experiment: Inhibition of human ERG expressed in HEK293 cells at 1 uM by patch clamp assay; assay type: cell-based; conditions: HEK293 cells expressing human ERG
[12] = AUC (0 to 3 hrs) in Swiss mouse brain at 10 mg/kg, po by LC-MS/MS; assay type: ADME, organism-based; parameters: time < 3 hr, dose 10 mg/kg, route oral
[13] = Tmax in Swiss mouse brain at 10 mg/kg, po by LC-MS/MS; assay type: ADME, organism-based; parameters: dose 10 mg/kg, route oral
[14] = AUC (0 to 3 hrs) in Swiss mouse plasma at 10 mg/kg, po by LC-MS/MS; assay type: ADME, organism-based; parameters: time < 3 hr, dose 10 mg/kg, route oral
[15] = Tmax in Swiss mouse plasma at 10 mg/kg, po by LC-MS/MS; assay type: ADME, organism-based; parameters: dose 10 mg/kg, route oral
[16] = test system: Liver microsomes; experiment: Metabolic stability in human liver microsomes at 100 nM upto 250 mins by LC-MS/MS; assay type: ADME, Microsome; conditions: 0.1 µM
Outline: (§2)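 Compound at 100 nM was incubated with pooled human or mouse liver microsomes (0.5 mg/mL protein) plus NADP. Remaining compound was followed over time by LC-MS/MS.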

[17] = test system: Liver; experiment: Metabolic stability in mouse liver microsomes at 100 nM upto 250 mins by LC-MS/MS; assay type: ADME, Microsome; conditions: 0.1 µM; outline: as §2
[18] = AUC (0 to 8 hrs) in Swiss mouse plasma at 10 mg/kg, po by LC-MS/MS; assay type: ADME, organism-based; parameters: time < 8 hr, dose 10 mg/kg, route oral
Outline: (§3)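 Male Swiss mice received a single 10 mg/kg oral dose. Compound was quantified in plasma and brain tissue by LC-MS/MS over 8 h, and AUC0-8h was derived. Data are mean ± SEM of 3 mice.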

[19] = AUC (0 to 8 hrs) in Swiss mouse brain at 10 mg/kg, po by LC-MS/MS; assay type: ADME, organism-based; parameters: time < 8 hr, dose 10 mg/kg, route oral; outline: as §3
[20] = Ratio of AUC (0 to 8 hrs) in Swiss mouse brain to AUC (0 to 8 hrs) in Swiss mouse plasma at 10 mg/kg, po by LC-MS/MS; assay type: ADME, organism-based; parameters: dose 10 mg/kg, route oral; conditions: brain and plasma, read-out: Ratio AUC
Outline: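 Male Swiss mice given single 10 mg/kg oral dose; plasma and brain tissue sampled over 0–8 h and drug quantified by LC-MS/MS; AUC0-8h computed for each matrix, ratio brain to plasma; mean ± SEM of 3 mice.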

Histamine H3 receptor (Homo sapiens, UniProt Q9Y5N1), sequence (Q9Y5N1 whole entry): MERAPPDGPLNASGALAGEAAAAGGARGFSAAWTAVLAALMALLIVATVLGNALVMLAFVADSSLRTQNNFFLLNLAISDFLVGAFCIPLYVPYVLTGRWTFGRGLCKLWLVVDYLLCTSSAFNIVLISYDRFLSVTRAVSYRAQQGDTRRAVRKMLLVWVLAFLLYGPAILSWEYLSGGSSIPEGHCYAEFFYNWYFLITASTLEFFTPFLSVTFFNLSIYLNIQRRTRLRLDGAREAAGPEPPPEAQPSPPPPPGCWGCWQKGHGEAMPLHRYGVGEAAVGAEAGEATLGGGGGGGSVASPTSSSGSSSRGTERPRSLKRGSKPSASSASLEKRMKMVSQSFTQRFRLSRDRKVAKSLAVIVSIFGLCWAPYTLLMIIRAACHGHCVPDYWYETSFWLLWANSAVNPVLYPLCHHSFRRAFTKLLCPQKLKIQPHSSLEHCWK
CYP3A4, sequence (P08684 whole entry, canonical isoform): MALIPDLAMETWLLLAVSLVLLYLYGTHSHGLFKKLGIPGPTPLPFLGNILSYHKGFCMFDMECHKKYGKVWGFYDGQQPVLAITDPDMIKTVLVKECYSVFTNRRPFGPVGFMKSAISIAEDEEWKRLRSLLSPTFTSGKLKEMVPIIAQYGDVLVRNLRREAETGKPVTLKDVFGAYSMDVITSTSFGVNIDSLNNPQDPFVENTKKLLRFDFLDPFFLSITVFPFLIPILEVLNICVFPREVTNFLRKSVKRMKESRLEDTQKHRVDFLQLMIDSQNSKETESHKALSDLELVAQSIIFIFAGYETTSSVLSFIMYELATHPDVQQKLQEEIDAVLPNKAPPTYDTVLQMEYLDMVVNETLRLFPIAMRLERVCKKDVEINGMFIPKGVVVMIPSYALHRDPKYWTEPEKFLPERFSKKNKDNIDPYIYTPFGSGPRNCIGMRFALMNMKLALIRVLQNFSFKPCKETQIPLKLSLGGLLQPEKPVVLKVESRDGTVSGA
Cytochrome P450 3A4, sequence (P08684 whole entry): as the sequence (P08684 whole entry, canonical isoform) above
T1 sequence (Q12809 whole entry): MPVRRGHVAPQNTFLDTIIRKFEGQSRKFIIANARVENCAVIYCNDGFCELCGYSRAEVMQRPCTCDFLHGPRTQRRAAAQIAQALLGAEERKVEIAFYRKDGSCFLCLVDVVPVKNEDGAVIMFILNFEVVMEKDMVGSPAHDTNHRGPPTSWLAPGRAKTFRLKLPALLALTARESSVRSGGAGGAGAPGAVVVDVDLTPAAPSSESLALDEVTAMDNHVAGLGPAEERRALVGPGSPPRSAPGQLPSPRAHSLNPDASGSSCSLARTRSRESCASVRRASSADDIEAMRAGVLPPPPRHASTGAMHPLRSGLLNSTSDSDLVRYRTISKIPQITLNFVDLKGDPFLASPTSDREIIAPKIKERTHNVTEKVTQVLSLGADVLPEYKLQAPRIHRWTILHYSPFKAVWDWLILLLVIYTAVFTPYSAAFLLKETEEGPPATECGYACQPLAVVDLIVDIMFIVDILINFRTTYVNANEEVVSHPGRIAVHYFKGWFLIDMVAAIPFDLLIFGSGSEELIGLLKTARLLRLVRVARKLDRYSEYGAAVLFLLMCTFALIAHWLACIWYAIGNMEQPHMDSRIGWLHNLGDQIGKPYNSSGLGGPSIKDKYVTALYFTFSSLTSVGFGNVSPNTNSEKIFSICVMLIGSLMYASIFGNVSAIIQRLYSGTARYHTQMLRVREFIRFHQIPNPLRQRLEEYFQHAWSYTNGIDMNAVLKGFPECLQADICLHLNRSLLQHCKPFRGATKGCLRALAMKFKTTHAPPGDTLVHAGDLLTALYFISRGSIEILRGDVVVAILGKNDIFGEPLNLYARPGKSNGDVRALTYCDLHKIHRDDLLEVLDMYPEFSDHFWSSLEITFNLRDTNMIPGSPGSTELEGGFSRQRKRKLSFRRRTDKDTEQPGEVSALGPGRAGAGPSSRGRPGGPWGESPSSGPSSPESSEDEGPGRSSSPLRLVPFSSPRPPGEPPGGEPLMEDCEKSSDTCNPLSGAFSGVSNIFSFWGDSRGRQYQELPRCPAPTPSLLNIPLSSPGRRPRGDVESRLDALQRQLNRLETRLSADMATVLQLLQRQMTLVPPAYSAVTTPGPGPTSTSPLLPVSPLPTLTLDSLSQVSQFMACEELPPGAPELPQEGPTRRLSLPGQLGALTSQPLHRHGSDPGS
Cytochrome P450 2D6, sequence (P10635 whole entry): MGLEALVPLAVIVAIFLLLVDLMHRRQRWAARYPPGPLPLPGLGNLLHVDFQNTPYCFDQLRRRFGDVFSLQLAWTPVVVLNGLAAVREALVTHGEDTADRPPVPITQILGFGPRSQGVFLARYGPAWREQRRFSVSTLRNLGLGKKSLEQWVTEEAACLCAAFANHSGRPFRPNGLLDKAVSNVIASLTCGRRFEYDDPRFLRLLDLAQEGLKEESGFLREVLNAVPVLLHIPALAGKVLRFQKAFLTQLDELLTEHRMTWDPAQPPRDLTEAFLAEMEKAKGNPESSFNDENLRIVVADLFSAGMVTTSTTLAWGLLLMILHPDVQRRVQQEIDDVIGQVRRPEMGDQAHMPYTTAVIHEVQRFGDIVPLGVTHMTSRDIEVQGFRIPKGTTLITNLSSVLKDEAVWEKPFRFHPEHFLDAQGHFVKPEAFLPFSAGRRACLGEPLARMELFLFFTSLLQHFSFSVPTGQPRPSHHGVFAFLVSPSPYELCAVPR
CYP2D6, sequence (P10635 whole entry): as above
Histamine H3 receptor (Mus musculus, UniProt P58406), sequence (P58406 whole entry): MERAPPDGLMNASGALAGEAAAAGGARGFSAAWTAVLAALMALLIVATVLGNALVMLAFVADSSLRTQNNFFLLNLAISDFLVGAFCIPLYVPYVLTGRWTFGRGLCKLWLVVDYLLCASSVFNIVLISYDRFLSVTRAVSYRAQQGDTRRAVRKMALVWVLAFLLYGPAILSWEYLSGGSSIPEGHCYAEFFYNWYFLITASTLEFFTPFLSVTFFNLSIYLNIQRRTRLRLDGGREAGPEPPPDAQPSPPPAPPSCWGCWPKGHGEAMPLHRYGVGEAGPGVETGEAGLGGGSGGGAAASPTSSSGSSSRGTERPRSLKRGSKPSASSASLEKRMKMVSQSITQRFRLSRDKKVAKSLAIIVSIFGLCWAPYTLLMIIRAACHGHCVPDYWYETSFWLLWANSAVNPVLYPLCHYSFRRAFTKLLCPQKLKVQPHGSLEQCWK
CYP2C9, sequence (P11712 whole entry): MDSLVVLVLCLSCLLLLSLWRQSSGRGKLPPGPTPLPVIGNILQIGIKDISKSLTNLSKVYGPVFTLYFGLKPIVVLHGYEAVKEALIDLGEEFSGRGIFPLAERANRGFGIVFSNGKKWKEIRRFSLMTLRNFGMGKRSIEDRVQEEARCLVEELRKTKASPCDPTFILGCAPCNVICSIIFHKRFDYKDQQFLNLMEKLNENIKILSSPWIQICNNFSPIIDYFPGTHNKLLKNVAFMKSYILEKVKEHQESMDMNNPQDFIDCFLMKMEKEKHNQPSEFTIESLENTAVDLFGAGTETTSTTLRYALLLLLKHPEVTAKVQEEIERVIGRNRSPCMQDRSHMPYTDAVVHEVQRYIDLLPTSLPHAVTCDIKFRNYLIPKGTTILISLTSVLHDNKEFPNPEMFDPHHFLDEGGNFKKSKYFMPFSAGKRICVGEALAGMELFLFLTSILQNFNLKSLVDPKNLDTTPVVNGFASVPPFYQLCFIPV
Cytochrome P450 2C9, sequence (P11712 whole entry): as above

SMILES	Ki [1]	Ki [2]	inhibition at 1 µM [3]	inhibition at 1 µM [4]	inhibition at 1 µM [5]	IC50 [10]	other results
c1cc([C@H]2CC[C@H](N3CCC3)CC2)ccc1OCCCN1CCCCC1	0.25 nM	1.6 nM	4.2%	0.8%	-12.1%	–	inhibition at 10 µM [6]: 41%; ED50 [7]: 2.8 mg/kg
CN(C)[C@H]1CC[C@@H](c2ccc(OCCCN3CCCCC3)cc2)CC1	–	0.28 nM	–	–	–	11300 nM	IC50 [8]: 50000 nM; IC50 [9]: > 100000 nM; ED50 [7]: 3.7 mg/kg
c1cc([C@H]2CC[C@H](N3CCCC3)CC2)ccc1OCCCN1CCCCC1	0.25 nM	0.33 nM	–	–	–	15300 nM	IC50 [9]: > 100000 nM; inhibition at 1 µM [11]: 14%; inhibition at 10 µM [6]: 22%; ED50 [7]: 3 mg/kg
CN1CCN([C@H]2CC[C@H](c3ccc(OCCCN4CCCCC4)cc3)CC2)CC1	0.32 nM	2.3 nM	20.9%	3.4%	3.4%	–	–
c1ccc2c(c1)CN([C@H]1CC[C@H](c3ccc(OCCCN4CCCCC4)cc3)CC1)C2	0.17 nM	1.4 nM	8.9%	21.9%	25.1%	–	–
c1ccc(CN[C@H]2CC[C@H](c3ccc(OCCCN4CCCCC4)cc3)CC2)cc1	0.26 nM	2.1 nM	39.9%	20%	47.8%	1000 nM	–
CN1CCN([C@H]2CC[C@@H](c3ccc(OCCCN4CCCCC4)cc3)CC2)CC1	0.92 nM	–	–	–	–	–	–
CN(C)[C@H]1CC[C@H](c2ccc(OCCCN3CCCCC3)cc2)CC1	–	0.52 nM	–	–	–	40700 nM	IC50 [8]: 42600 nM; IC50 [9]: > 100000 nM; ED50 [7]: 3.7 mg/kg
c1cc([C@H]2CC[C@@H](N3CCC3)CC2)ccc1OCCCN1CCCCC1	0.34 nM	–	–	–	–	–	–
CCCCN[C@H]1CC[C@@H](c2ccc(OCCCN3CCCCC3)cc2)CC1	0.53 nM	–	25.4%	2.9%	53.9%	1000 nM	–
c1cc(OCCCN2CCCCC2)ccc1CN1CCCCC1 [JNJ-5207852]	–	–	–	–	–	–	AUC(0-t) at 3 h [12]: 1100 ng·h/mL; Tmax [13]: 3 h; AUC(0-t) at 3 h [14]: 1040 ng·h/mL; Tmax [15]: 0.5 h
c1cc([C@H]2CC[C@@H](N3CCCC3)CC2)ccc1OCCCN1CCCCC1	0.33 nM	1 nM	–	–	–	22300 nM	IC50 [8]: 41700 nM; IC50 [9]: > 100000 nM; inhibition at 1 µM [11]: 11%; inhibition at 10 µM [6]: 15%
c1cc([C@H]2CC[C@@H](N3CCOCC3)CC2)ccc1OCCCN1CCCCC1	0.67 nM	–	–	–	–	–	–
c1ccc(CN[C@H]2CC[C@@H](c3ccc(OCCCN4CCCCC4)cc3)CC2)cc1	0.29 nM	–	–	–	–	–	–
OC1CCN([C@H]2CC[C@@H](c3ccc(OCCCN4CCCCC4)cc3)CC2)CC1	0.92 nM	–	–	–	–	–	–
O=C1CCC(c2ccc(OCCCN3CCCCC3)cc2)CC1	1.7 nM	–	4.1%	3.8%	21.4%	–	–
c1ccc2c(c1)CN([C@H]1CC[C@@H](c3ccc(OCCCN4CCCCC4)cc3)CC1)C2	0.41 nM	–	–	–	–	–	–
CN[C@H]1CC[C@H](c2ccc(OCCCN3CCCCC3)cc2)CC1	3.2 nM	–	–	–	–	–	–
c1cc([C@H]2CC[C@H](N3CCOCC3)CC2)ccc1OCCCN1CCCCC1	0.41 nM	1.6 nM	–	–	–	44000 nM	IC50 [8]: 66200 nM; IC50 [9]: > 100000 nM; inhibition at 10 µM [6]: 34%; ED50 [7]: 1.3 mg/kg; Stability [16]: Stable; Stability [17]: Stable; AUC(0-t) at 8 h [18]: 2110 ng·h/mL; AUC(0-t) at 8 h [19]: 15600 ng·h/mL; Kp [20]: 7.4
c1cc([C@H]2CC[C@H](N3CCCCC3)CC2)ccc1OCCCN1CCCCC1	0.64 nM	1 nM	5.2%	1.4%	33.5%	–	inhibition at 1 µM [11]: 42%; ED50 [7]: 4.2 mg/kg
OC1CCN([C@H]2CC[C@H](c3ccc(OCCCN4CCCCC4)cc3)CC2)CC1	0.57 nM	–	3.3%	15.7%	3.4%	–	–
CC1CCN([C@H]2CC[C@@H](c3ccc(OCCCN4CCCCC4)cc3)CC2)CC1	0.56 nM	–	26.1%	-7.8%	52.9%	–	–
CN([C@H]1CC[C@H](c2ccc(OCCCN3CCCCC3)cc2)CC1)S(=O)(=O)c1ccccc1	5.5 nM	–	–	–	–	–	–
CCCCN[C@H]1CC[C@H](c2ccc(OCCCN3CCCCC3)cc2)CC1	0.64 nM	–	26.6%	-8.9%	54.7%	1000 nM	–
